According to ChEMBL document CHEMBL1148990, “Effect of benzylic oxygen on the antioxidant activity of phenolic lignans” (J Nat Prod, 2005):
Activity calls are given as the source filed them. No cut-off for these calls is given here.

Legend:
[1] = Antioxidant activity assessed as AAPH radical scavenging activity after 3 hrs; assay type: functional
Procedure, shortened: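 Ethyl linoleate (50 mM) oxidized with AAPH (10 mM) in 0.3 M Tween 20/0.05 M phosphate buffer (pH 7.4) micelles; test sample 0.10 mM final (from DMSO stock). Incubation 37 °C, dark, with shaking, 3 h. Aliquot quenched into methanolic trolox; ethyl linoleate hydroperoxide quantified by reverse-phase HPLC at 234 nm from a peak-area calibration equation.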

[2] = system: Radical scavenging activity; assay: Antioxidant activity assessed as DPPH radical scavenging activity; assay type: functional
Procedure, shortened: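 Test sample at 20 µM final mixed with DPPH (0.1 mM); stood 0.5 h at 25 °C, then absorbance read at 517 nm. Activity expressed as decrease of absorbance: DPPH blank minus (DPPH + sample) plus sample-only absorbance.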

SMILES	Activity [1]	Activity [2]
COc1cc(C[C@H]2COC(=O)[C@@H]2Cc2ccc(O)c(OC)c2)ccc1O	Active	Active
COc1cc(C(O)[C@H]2COC[C@@H]2[C@@H](O)c2ccc(O)c(OC)c2)ccc1O (single isomer, unassigned)	Active	Active
COc1cc([C@@H](O)[C@H]2COC[C@@H]2[C@H](O)c2ccc(O)c(OC)c2)ccc1O	Active	Active
COc1cc(C[C@H]2COC[C@@H]2[C@H](O)c2ccc(O)c(OC)c2)ccc1O	Active	Active
COc1cc([C@@H]2c3cc(O)c(OC)cc3C[C@H]3COC[C@H]32)ccc1O	Active	Active
COc1cc(C[C@H]2COC[C@@H]2[C@@H](O)c2ccc(O)c(OC)c2)ccc1O	Active	Active
COc1cc(C[C@H]2COC[C@@H]2C(=O)c2ccc(O)c(OC)c2)ccc1O	Active	Active
COc1cc(C[C@H]2COC[C@@H]2Cc2ccc(O)c(OC)c2)ccc1O	Active	Active
